The source made the active and inactive calls.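 How the source made its calls, unless noted: active means a full or partial loss of lipid-probe fluorescence in the fish gall bladder, intestine or both, judged by eye; inactive means no fluorescence loss, or compound toxic to the fish.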

Here are results for eleven compounds from PubChem BioAssay.

A short description of test [1]: inhibitors of TNFa-induced NFkB p65 translocation, primary screen, imaging, HUVEC, MLSMR starter and 10KST1 sets (AID 438;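 active means inhibition above 20% together with a positive visual image hit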;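 further: compound added about 3h40 before a 20 min TNFalpha stimulation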;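 on inhibition: signal is the nuclear over cytoplasmic p65 intensity ratio per well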). The note with it: HUVEC TNFa-induced p65 nuclear translocation; cell count: measured here: nuclei count (cytotoxicity indicator), at 2.08 µM; inhibition: at 2 µM, stronger effect = higher value, 0% TNFa-plus-vehicle, 100% no-TNFa wells.
Test [2] is described as follows: endothelial E-selectin expression blockers – imaging, HUVEC, immunofluorescence, MLSMR starter and 10KST1 sets, primary screen (AID 487;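 active means visually confirmed hit in the image check and inhibition above 20%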;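 on inhibition: signal is fraction of cell area covered by stained E-selectin grains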;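 on nuclei count: 100% = median nuclei count of all wells on the same plate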). The conditions noted are these: HUVEC TNFalpha-induced E-selectin immunofluorescence imaging, at 2 µM; inhibition: stronger effect = higher value; nuclei count: measured here: cell number, toxicity.
The nature of test [3]: Primary imaging screen for DUSP6 inhibitors that restore phospho-Erk in transfected HeLa cells, chemical complementation (AID 609;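 active means compounds giving at least 50% inhibition in the cell-based MKP-3 phosphatase rescue imaging test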;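 on inhibition: phospho-Erk level distribution per well compared with pooled transfected vehicle control wells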). The note with it: HeLa MKP-3 transfected, phospho-Erk imaging KS statistic, at 10 µM, cells stimulated with TPA for 15 min.
In test [4] the target is Dual specificity protein phosphatase 6 (Homo sapiens) (UniProt Q16828). Described as above. The note with it: HeLa MKP-3 transfected, phospho-Erk imaging KS statistic; at 10 µM; stronger effect = higher value; cells stimulated with TPA for 15 min.
Sequence of Dual specificity protein phosphatase 6 (Homo sapiens) (Q16828 whole entry, looked up): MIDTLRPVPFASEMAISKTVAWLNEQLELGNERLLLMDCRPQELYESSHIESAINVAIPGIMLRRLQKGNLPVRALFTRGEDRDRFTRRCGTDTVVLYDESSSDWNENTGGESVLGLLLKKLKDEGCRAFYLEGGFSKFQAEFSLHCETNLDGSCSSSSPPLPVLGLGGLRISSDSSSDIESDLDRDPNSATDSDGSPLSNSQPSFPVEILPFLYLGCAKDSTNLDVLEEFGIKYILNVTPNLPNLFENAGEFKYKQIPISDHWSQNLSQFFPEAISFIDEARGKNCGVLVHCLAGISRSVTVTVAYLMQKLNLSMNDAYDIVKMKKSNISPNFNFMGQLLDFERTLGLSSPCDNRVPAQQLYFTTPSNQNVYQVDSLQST
In test [5] the target is Voltage-gated potassium channel subunit beta-2 (Rattus norvegicus) (UniProt P62483). The test is described as follows: inhibitors of rat Kvbeta2 reductase activity – biochemical, NADPH fluorescence, primary screen (AID 622;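 active means fluorescence slope higher than the sample average by over 3 SD, cut at about -0.22 in these data, passing the limit was not always enough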;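 further: slope of raw intensity against log time taken from 70 to 1610 s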). The conditions noted are these: recombinant KvBeta, 4-cyanobenzaldehyde reduction, at 10 µM, stronger effect = higher value.
Sequence of Voltage-gated potassium channel subunit beta-2 (Rattus norvegicus) (P62483 whole entry, looked up): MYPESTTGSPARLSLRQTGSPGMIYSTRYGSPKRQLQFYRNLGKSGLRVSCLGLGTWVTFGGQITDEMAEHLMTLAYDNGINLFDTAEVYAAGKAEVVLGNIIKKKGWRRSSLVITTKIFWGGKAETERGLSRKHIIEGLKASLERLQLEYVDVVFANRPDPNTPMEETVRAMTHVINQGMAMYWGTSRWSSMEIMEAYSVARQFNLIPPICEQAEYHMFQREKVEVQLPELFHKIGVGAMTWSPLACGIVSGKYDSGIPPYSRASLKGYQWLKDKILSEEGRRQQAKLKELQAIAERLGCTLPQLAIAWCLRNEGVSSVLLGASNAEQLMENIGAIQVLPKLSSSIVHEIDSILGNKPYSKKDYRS
The target is the same in test [6]. Kind of test: enhancers of rat Kvbeta2 NADPH turnover – biochemical, NADPH fluorescence, primary screen (AID 623;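 active means NADPH fluorescence slope more negative than the mean of all samples by about 3 SD, 99.7% confidence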;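 further: fluorescence intensity change per second fitted from 20 to 320 s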). The note with it: Recombinant KvBeta, NADPH fluorescence decrease slope, 10 min; at 10 µM; stronger effect = lower value.
Test [7] addresses Alpha-2C adrenergic receptor (Homo sapiens) (UniProt P18825). The test is described as follows: compounds altering alpha2C-coupled GIRK flux – cell-based, HEK293 alpha2C/GIRK1/2, thallium flux, primary screen (AID 624;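 active means fluorescence slope after compound addition differing from the mean of all screened samples at 99.7% confidence, in either direction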;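 further: slope of fluorescence ratio to pre-addition baseline per second over 15 to 24 s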). The conditions noted are these: thallium flux BTC fluorescence, at 10 µM, actives lie on both sides.
The nature of test [8]: inhibitors of larval lipid processing in zebrafish, primary screen, whole organism, PED6 fluorescence, gall bladder and intestine (AID 686).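 Further: larvae 5 to 7 days old with five fish per well; signal comes from phospholipase A2 cleavage of quenched PED6 carried via bile; overnight exposure to compound and PED6 before scoring.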 The note with it: Zebrafish larvae PED6 lipid processing, fluorescence scoring; screened at 20 µM (by protocol). The method, boiled down:
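System: live zebrafish larvae aged 5-7 days, whole organism; measure: graded gall bladder and intestinal fluorescence inhibition per well; incubation: overnight exposure; reagent: ingested quenched lipid PED6 at 100 nM; signal: By-eye fluorescence microscopy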

Test [9] is described as follows: loss of swimming-algae plug formation – whole organism, Chlamydomonas reinhardtii, WT vs cilia-less mutant, absorbance, 96-well, primary screen (AID 463189;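 active means inhibition at or above 50% relative to wild type and mutant plate controls; inactive means inhibition below 50%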;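 further: 0% = wild type cc124 cells in DMSO and 100% = ciliumless bld1 mutant cells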). The conditions noted are these: Chlamydomonas reinhardtii gravitaxis, OD600 absorbance, 2 days; at 10 µM; stronger effect = higher value.
Setting [10] is: measured here: cell density z-score.
Where [11] appears, read: measured here: nuclear c-Myc green intensity z-score.
Setting [12] is: measured here: nuclear pErk red intensity z-score, stronger effect = higher value.

Sequence of Alpha-2C adrenergic receptor (Homo sapiens) (P18825 whole entry, looked up): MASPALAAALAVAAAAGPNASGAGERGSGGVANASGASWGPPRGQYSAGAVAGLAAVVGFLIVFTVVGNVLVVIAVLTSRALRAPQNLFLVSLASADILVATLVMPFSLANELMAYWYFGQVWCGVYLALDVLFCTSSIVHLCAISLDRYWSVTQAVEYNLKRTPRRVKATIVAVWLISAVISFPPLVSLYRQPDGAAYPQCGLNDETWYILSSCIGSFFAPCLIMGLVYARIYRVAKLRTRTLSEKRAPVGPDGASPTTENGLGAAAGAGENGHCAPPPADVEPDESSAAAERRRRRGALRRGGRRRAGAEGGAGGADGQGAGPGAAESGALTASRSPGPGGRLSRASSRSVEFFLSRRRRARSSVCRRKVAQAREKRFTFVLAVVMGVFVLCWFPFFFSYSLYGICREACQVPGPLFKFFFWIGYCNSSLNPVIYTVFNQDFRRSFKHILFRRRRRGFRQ

As usually defined, the inhibition is the relative decrease from the control value, in per cent. On to `COCCNc1nc2c(c(=O)n(Cc3ccc(OC)cc3)c(=O)n2C)n1C`, for which the cell count in test [1] turned out to be 357. Besides, the inhibition in test [1] was -17.8% (inactive); in [2] it was -26.3% (inactive); in test [4], 4.37% (inactive); in test [9], 15.2% (inactive). Also, in test [2], the nuclei count came out at 128%. Besides, the z-score in test [3] (setting [10]) was 0.697; in test [3] (setting [11]), 0.778; in [3] (setting [12]), -0.00517. Further, in test [5], the fluorescence slope was -0.32 (inactive). In test [6], the NADPH fluorescence slope is 7.3e-06 (inactive). The slope in test [7] was 0.00535 (inactive). For the same compound, the compound was classed as inactive in [8].
As to `Brc1ccc(-c2cnc3n2CCCC3)cc1`, in [1], the cell count was 363. The inhibition in test [1] was -4.2% (inactive); in test [2], -15.9% (inactive); in test [4], 5.65% (inactive); in test [9], 142% (active). Moreover, the nuclei count in test [2] was determined as 108%. The figures for the z-score in test [3] (setting [10]), in test [3] (setting [11]) and in test [3] (setting [12]) were 0.187, 2.77 and -1.27, respectively. For the same compound, the fluorescence slope in [5] was -0.46 (inactive). For the same compound, in test [6], the NADPH fluorescence slope is -0.000301 (inactive). Further, the slope in test [7] was 0.00468 (inactive). The compound was classed as inactive in test [8].
As to `CCSc1nnc(N(CCC#N)CCC#N)s1`, in [1], the cell count was 364. For the same compound, the inhibition in test [1] is -4.7% (inactive); in test [2], -60.2% (inactive); in test [4], 5.57% (inactive); in test [9], -11.4% (inactive). This compound also had a nuclei count in test [2] of 114%. Besides, the z-score was -0.814 in test [3] (setting [10]), 0.606 in test [3] (setting [11]) and -1.64 in test [3] (setting [12]). Further, the fluorescence slope in test [5] was -0.474 (inactive). In test [6], the NADPH fluorescence slope is -5.4e-06 (inactive). For the same compound, in test [7], the slope is 0.00528 (inactive). In addition, in test [8], the outcome was inactive.
Regarding `COc1ccccc1C1/C(=C(/O)c2cnn(-c3ccccc3)c2C)C(=O)C(=O)N1CCN(C)C` (stereo not drawn), in [1], the cell count amounted to 498. The inhibition is -0.5% (inactive) in [1], -189% (inactive) in test [2], 10.5% (inactive) in [4] and -1.15% (inactive) in [9]. Further, the nuclei count in [2] is 132%. Also, the z-score is 0.414 in test [3] (setting [10]), -0.415 in [3] (setting [11]) and -0.719 in test [3] (setting [12]). The fluorescence slope in test [5] was -0.558 (inactive). Besides, the NADPH fluorescence slope in test [6] is -7e-05 (inactive). The slope in test [7] is 0.00448 (inactive). The outcome in test [8] was “inactive; toxic”.
`O=C1c2ccccc2S(=O)(=O)N1CC(O)COc1ccc(Cl)cc1` (stereo not drawn): in [1], the cell count was determined as 354. The inhibition in [1] is -14.1% (inactive); in test [2] it was -291% (inactive); in [4] it was 1.75% (inactive); in test [9] it was 1.18% (inactive). In addition, the nuclei count in [2] came to 97%. Moreover, the z-score in test [3] (setting [10]) was 0.633; in test [3] (setting [11]) it was 0.437; in test [3] (setting [12]) it was -1.99. In addition, in [5], the fluorescence slope is -0.439 (inactive). In addition, in test [6], the NADPH fluorescence slope is -8.9e-06 (inactive). In addition, the slope in test [7] was 0.00476 (inactive). In addition, in test [8], the result was inactive.
For the compound `COc1ccc(C2=CC(c3cccc(OC)c3)n3nnnc3N2)cc1` (stereo not drawn), the cell count in test [1] is 539. Also, the inhibition in test [1] is -14.8% (inactive); in test [2] it was -119% (inactive); in test [4], 13.7% (inactive); in test [9], 6.7% (inactive). In test [2], this compound came in with a nuclei count of 145%. The values for the z-score in [3] (setting [10]), in [3] (setting [11]) and in test [3] (setting [12]) were 2.98, -1.71 and -0.495, respectively. Moreover, the fluorescence slope in [5] was -0.474 (inactive). Besides, the NADPH fluorescence slope in test [6] is -6.4e-05 (inactive). Besides, the slope in test [7] was 0.00383 (inactive). Moreover, the compound was called inactive in test [8].
Consider `CCOc1nnnc2c1sc1nc(N3CCOCC3)c3c(c12)CC(C)(C)OC3`, for which the cell count in test [1] is 579. The inhibition in test [1] is -3.2% (inactive); in test [2], -78.7% (inactive); in [4], -6.86% (inactive); in test [9], -7.31% (inactive). In addition, the nuclei count in test [2] stood at 116%. Besides, the z-score in test [3] (setting [10]) is -0.458; in [3] (setting [11]) it was -0.399; in test [3] (setting [12]), -0.83. Also, the fluorescence slope in test [5] was -0.35 (inactive). The NADPH fluorescence slope in [6] is 1.4e-05 (inactive). Besides, the slope in test [7] was 0.00623 (inactive). The compound was classed as inactive in test [8].
Consider `CCSc1nc(N)c2c3c(sc2n1)CCC3`, for which the cell count in test [1] stood at 602. Moreover, the inhibition in [1] was -14.1% (inactive); in test [2], -20.6% (inactive); in [4], 7.7% (inactive); in [9] it was -5.03% (inactive). In addition, in [2], the nuclei count came to 146%. Also, the values for the z-score in [3] (setting [10]), in [3] (setting [11]) and in [3] (setting [12]) were 0.476, 0.818 and 0.254, respectively. Also, the fluorescence slope in test [5] was -0.408 (inactive). In addition, the NADPH fluorescence slope in test [6] is -4.9e-05 (inactive). Further, the slope in [7] is 0.00637 (inactive). In addition, the compound was classed as inactive in [8].
As for `CCOC(=O)c1[nH]c2ccc(OC)cc2c1C`, the cell count in test [1] was found to be 547. The inhibition in [1] is -3.8% (inactive); in test [2], -0.1% (inactive); in [4] it was -12.3% (inactive); in [9] it was 1.77% (inactive). In test [2], this compound gave a nuclei count of 171%. In addition, the z-score was -0.421 in test [3] (setting [10]), -0.589 in test [3] (setting [11]) and 0.677 in test [3] (setting [12]). Besides, the fluorescence slope in test [5] is -0.361 (inactive). Moreover, the NADPH fluorescence slope in test [6] is -2.9e-05 (inactive). Moreover, the slope in [7] was 0.0043 (inactive). Moreover, in [8], the result was inactive.
For the compound `c1csc(Cc2nn3c(-c4ccncc4)nnc3s2)c1`, in [1], the cell count came to 669. For the same compound, the inhibition in test [1] was -1.9% (inactive); in test [2] it was -17.9% (inactive); in [4], -6.06% (inactive); in test [9] it was 8.13% (inactive). The compound further yielded a nuclei count in [2] of 159%. Besides, the z-score is 0.0409 in test [3] (setting [10]), 0.511 in test [3] (setting [11]) and -0.101 in test [3] (setting [12]). Moreover, the fluorescence slope in test [5] is -0.412 (inactive). In [6], the NADPH fluorescence slope was -0.000115 (inactive). Moreover, the slope in test [7] is 0.00514 (inactive). Also, in [8], the compound was classed as inactive.
In the case of `c1ccc2c(c1)NC(c1ccncc1)n1c-2nc2ccccc21` (stereo not drawn), the cell count in test [1] is 301. The inhibition in [1] was 5% (inactive); in [2], -118% (inactive); in test [4], -2.91% (inactive); in test [9] it was -2.42% (inactive). This compound also returned a nuclei count in [2] of 108%. Further, the z-score in test [3] (setting [10]) is -1.27; in [3] (setting [11]), 1.48; in [3] (setting [12]), 0.784. Further, the fluorescence slope in test [5] was -0.384 (inactive). Moreover, in test [6], the NADPH fluorescence slope is -5.4e-05 (inactive). Also, in test [7], the slope is 0.00501 (inactive). Moreover, the compound was called inactive in test [8].
